Data published in ChEMBL document CHEMBL4480400, “Development of an N-Acyl Amino Acid That Selectively Inhibits the Glycine Transporter 2 To Produce Analgesia in a Rat Model of Chronic Pain” (J Med Chem, 2019).
Active and inactive are the calls of the source.

How the values were obtained:
[1] = molecular target: Sodium-dependent noradrenaline transporter (Homo sapiens) (UniProt P23975); experiment: Displacement of [125I] RTI-55 from recombinant human full length NET expressed in MDCK cells at 10 uM after 120 mins by scintillation counting relative to control; assay type: cell-based
Sequence of Sodium-dependent noradrenaline transporter (Homo sapiens) (P23975 whole entry): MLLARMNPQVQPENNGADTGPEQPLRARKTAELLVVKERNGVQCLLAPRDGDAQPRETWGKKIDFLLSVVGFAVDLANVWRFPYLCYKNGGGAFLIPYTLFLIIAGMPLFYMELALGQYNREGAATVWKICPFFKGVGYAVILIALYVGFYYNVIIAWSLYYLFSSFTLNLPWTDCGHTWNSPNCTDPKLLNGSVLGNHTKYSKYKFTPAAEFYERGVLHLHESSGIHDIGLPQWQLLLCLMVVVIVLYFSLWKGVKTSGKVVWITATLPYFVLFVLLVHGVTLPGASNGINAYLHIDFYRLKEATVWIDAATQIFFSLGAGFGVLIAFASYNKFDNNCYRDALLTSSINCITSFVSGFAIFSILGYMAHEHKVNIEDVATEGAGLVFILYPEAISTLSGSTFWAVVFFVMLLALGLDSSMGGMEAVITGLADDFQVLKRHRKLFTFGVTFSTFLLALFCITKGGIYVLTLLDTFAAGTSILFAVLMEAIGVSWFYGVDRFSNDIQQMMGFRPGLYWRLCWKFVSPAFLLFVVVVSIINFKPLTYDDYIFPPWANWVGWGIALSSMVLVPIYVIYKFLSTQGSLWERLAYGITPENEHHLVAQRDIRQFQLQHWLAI

[2] = molecular target: Mu-type opioid receptor (Homo sapiens) (UniProt P35372); experiment: Displacement of [3H]DAMGO from recombinant human mu-type opioid receptor at 10 uM after 120 mins by scintillation counting relative to control
Sequence of Mu-type opioid receptor (Homo sapiens) (P35372 whole entry): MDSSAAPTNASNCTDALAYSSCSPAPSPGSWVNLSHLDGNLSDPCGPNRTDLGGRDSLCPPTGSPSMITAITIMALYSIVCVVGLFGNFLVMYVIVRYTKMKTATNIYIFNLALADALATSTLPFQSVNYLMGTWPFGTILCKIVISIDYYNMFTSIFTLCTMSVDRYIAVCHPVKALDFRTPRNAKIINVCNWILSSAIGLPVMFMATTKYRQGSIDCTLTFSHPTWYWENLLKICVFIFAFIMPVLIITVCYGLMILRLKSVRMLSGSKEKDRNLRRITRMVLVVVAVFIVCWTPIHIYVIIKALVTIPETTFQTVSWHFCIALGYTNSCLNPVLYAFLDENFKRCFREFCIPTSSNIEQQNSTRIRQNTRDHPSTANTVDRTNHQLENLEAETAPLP

[3] = Drug degradation in human liver microsomes at 1 uM measured over 60 mins by LC-MS/MS analysis; assay type: ADME, Microsome; details: read-out: Drug degradation
Outline: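 Human or rat liver microsomes (0.4 mg/mL protein final) in 0.1 M phosphate buffer pH 7.4 with 1 μM compound at 37°C. Reaction started with an NADPH-regenerating system plus MgCl2. Samples were quenched with ice-cold acetonitrile at time points over 60 min. Remaining parent was measured by LC-MS, and the first-order depletion rate constant came from an exponential decay fit.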

[4] = Degradation half life in rat plasma at 1000 ng/ml by LC-MS/MS analysis; assay type: ADME, cell-free
Outline: (§1)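 Pooled human plasma (3 donors) or pooled male Sprague-Dawley rat plasma, thawed at 37°C. Spiked to a nominal 1000 ng/mL final (0.2% DMSO, 0.4% acetonitrile final) and incubated at 37°C. Aliquots were snap-frozen at time points over 4 h (n=3 per time point). Quantified by LC-MS against a same-species blank-plasma calibration with a leucine enkephalin internal standard.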

[5] = Degradation half life in human plasma at 1000 ng/ml by LC-MS/MS analysis; assay type: ADME, cell-free; outline: as §1
[6] = molecular target: T1, Alpha-2A adrenergic receptor (Homo sapiens) (UniProt P08913); experiment: Displacement of [3H]RX821002 from recombinant human alpha2A adrenoceptor at 10 uM after 60 mins by scintillation counting relative to control
T1 sequence (whole entry): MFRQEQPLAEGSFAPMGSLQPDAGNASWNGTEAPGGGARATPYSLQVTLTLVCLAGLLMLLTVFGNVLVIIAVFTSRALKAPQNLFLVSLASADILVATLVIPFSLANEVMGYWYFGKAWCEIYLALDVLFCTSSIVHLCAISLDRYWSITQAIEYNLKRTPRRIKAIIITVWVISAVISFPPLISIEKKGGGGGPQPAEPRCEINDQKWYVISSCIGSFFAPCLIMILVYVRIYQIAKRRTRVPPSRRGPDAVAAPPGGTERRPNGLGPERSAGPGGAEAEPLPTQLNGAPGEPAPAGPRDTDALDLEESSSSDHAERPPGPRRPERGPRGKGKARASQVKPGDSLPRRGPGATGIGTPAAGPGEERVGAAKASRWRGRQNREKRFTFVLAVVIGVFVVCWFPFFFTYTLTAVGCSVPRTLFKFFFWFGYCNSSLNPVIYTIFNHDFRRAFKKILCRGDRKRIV

[7] = molecular target: T2, Sodium- and chloride-dependent glycine transporter 2 (Homo sapiens) (UniProt Q9Y345); experiment: Inhibition of recombinant human GlyT2a expressed in Xenopus laevis oocytes assessed as reduction in channel current by two-electrode voltage clamp electrophysiology relative to control; assay type: cell-based
T2 sequence (whole entry): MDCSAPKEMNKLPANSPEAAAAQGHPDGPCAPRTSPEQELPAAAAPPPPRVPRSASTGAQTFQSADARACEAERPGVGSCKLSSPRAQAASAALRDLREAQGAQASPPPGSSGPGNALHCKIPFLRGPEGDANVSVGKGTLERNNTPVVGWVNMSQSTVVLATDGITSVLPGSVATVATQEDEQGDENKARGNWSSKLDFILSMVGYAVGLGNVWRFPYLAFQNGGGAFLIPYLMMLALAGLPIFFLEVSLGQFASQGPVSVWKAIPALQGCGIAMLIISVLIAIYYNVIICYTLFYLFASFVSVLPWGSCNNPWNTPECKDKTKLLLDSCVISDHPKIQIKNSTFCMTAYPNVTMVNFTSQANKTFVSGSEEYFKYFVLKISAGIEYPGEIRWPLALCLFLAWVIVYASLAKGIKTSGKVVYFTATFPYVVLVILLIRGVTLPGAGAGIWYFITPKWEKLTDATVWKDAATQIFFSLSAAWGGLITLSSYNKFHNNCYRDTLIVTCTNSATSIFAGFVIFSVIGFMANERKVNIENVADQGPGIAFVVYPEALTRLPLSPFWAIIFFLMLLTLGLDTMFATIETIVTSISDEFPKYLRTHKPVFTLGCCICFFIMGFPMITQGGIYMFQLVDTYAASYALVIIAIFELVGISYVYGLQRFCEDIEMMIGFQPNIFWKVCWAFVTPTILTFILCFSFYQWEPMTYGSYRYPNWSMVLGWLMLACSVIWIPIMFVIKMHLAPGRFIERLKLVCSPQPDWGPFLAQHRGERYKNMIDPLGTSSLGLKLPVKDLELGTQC

[8] = molecular target: Mu-type opioid receptor (Mus musculus) (UniProt P42866); experiment: Antagonist activity at MOR in mouse AtT-20 cells assessed as inhibition of agonist-induced IGIRK currents at 1 uM in presence of -60 mV holding potential measured every 2 secs by patch clamp assay; assay type: cell-based
Sequence of Mu-type opioid receptor (Mus musculus) (P42866 whole entry): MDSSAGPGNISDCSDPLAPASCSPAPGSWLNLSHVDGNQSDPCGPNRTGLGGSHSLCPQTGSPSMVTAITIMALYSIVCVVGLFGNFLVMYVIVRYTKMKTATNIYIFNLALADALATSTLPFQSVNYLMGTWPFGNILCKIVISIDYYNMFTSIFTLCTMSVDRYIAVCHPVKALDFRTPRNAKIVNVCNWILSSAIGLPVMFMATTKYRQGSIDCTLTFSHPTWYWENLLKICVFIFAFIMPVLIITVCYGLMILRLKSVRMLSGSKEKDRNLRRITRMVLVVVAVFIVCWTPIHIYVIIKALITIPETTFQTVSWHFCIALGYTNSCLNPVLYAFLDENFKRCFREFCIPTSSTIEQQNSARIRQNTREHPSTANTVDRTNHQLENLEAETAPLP

[9] = molecular target: Cannabinoid receptor 1 (Homo sapiens) (UniProt P21554); experiment: Agonist activity at human CB1 receptor
Sequence of Cannabinoid receptor 1 (Homo sapiens) (P21554 whole entry): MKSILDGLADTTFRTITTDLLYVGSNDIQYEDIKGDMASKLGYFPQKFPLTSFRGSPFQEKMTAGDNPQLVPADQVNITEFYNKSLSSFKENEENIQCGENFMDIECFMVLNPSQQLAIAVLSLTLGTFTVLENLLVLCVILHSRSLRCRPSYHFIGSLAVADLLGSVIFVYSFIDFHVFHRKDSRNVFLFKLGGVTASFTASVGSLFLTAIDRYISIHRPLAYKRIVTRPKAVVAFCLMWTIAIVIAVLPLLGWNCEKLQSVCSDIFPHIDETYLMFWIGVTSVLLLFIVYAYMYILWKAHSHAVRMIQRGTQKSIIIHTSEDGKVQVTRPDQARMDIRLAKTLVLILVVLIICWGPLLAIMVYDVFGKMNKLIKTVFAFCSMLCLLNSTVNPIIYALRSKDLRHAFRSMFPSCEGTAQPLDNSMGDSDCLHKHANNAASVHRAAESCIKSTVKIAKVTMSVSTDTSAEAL

[10] = Ratio of drug uptake in Sprague-Dawley rat brain to plasma at 27.5 mg/kg, ip after 1 hr by UPLC analysis; assay type: ADME, organism-based; details: read-out: BPR
Outline: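 Male Sprague-Dawley rats (250–306 g) got one ip dose of a suspension (10% v/v DMSO, 1% solutol HS-15 in 50 mM PBS, pH 7.4). Terminal cardiac-puncture heparinised plasma and whole brain were sampled over 24 h, n=3 rats per time point. Samples were extracted by protein precipitation and read by UPLC-MS/MS in positive ESI MRM with a diazepam internal standard. Parameters are non-compartmental; the time-averaged B/P comes from AUC0-24h.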

Rattus norvegicus = experiment: Analgesic activity in Sprague-Dawley rat model of neuropathic pain assessed as reduction in allodynia at 30 mg/kg, ip administered as single dose measured after 90 mins post injection; assay type: functional, organism-based
Outline: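 Male Sprague-Dawley rats were tested 14 days after nerve-constriction surgery. Mechanical paw withdrawal threshold was measured with von Frey filaments (0.4–15.1 g) by the up-down method, bounded at 0.2 and 15 g. Rats got a single ip injection with vehicle of 1% DMSO, 10% Solutol HS15 in 0.9% saline. Testing ran at 15–360 min post-injection with Bonferroni comparisons against vehicle.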

[11] = Toxicity in Sprague-Dawley rat model of neuropathic pain assessed as incidence of localized pain rat 30 mg/kg, ip administered as single dose measured up to 15 mins post injection; assay type: organism-based; details: in vivo, 0.25 h
[12] = molecular target: Sodium channel protein type 5 subunit alpha (Homo sapiens, UniProt Q14524); experiment: Inhibition of human NaV1.5 expressed in HEK293 cells at 1 uM; assay type: cell-based; details: hek293, 1 µM
Sequence of Sodium channel protein type 5 subunit alpha (Q14524 whole entry): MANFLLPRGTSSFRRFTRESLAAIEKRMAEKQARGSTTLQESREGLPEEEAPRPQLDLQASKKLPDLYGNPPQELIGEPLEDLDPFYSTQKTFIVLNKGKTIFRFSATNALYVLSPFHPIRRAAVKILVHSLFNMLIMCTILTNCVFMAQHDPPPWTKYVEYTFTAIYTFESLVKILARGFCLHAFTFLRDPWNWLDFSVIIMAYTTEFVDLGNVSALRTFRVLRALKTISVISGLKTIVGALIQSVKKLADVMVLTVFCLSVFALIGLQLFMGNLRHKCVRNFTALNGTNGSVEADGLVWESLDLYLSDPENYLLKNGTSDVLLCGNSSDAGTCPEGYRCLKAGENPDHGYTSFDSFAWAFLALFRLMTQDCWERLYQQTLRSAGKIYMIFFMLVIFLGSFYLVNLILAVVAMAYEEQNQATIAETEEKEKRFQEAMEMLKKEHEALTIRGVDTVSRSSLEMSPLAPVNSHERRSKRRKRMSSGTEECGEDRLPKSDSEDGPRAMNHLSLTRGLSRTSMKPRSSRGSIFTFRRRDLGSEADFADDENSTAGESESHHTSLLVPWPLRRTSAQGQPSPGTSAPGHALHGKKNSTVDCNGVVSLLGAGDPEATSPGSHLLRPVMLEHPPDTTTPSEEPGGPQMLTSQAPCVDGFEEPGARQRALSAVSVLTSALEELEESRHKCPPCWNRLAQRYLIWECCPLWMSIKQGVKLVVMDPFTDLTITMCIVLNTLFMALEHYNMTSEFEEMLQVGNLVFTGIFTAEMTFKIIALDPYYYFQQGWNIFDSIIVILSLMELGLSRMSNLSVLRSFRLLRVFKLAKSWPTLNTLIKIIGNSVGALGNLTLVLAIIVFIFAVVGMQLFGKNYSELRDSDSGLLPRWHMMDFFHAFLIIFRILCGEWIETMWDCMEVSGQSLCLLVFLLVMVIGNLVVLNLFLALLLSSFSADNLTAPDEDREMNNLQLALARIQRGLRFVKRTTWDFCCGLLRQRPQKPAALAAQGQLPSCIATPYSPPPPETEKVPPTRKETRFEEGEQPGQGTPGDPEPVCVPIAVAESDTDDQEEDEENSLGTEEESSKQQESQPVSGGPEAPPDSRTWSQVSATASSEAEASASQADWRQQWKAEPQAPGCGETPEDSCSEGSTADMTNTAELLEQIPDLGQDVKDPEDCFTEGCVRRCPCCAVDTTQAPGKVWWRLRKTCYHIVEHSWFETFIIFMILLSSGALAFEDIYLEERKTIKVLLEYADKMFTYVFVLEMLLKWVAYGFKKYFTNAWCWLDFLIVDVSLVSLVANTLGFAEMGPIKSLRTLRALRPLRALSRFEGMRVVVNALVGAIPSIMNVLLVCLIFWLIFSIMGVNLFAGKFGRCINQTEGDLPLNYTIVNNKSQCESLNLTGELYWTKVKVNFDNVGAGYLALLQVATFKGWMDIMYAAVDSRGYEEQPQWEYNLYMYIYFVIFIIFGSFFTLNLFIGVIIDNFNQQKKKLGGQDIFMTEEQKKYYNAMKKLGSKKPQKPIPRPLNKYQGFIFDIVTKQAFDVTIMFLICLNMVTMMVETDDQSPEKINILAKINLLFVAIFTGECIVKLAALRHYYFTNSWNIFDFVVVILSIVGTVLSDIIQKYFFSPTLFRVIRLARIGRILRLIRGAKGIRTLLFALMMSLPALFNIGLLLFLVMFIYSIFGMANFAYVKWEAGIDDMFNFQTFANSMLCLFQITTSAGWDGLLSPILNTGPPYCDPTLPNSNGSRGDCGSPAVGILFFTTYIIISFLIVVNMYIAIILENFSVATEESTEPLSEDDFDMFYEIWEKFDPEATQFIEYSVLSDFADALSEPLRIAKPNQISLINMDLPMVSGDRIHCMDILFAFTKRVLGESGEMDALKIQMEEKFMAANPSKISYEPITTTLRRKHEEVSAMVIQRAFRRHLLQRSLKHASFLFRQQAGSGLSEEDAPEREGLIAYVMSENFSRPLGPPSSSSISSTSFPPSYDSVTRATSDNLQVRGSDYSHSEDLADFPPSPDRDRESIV

`CCCCCCCC/C=C\CCCCCCCC(=O)N[C@H](CCCCN)C(=O)O.Cl` gave an inhibition [1] of over 50%, an inhibition [2] of over 50% and a metabolised at 1 h, 1 µM [3] of under 15%. The t1/2 [4] was over 17.03 h, the t1/2 [5] was over 17.03 h and the inhibition [6] was over 50%. For the same compound, the Imax [7] was 91%, the inhibition [8] was “inactive” and the Activity [9] was “inactive”. The Kp at 1 h [10] was 0.08, the Activity (Rattus norvegicus) was “Active” and the Activity [11] was “Toxic”. For the same compound, the “inhibition (INH)” value [12] was “Not Active”.
